Measured values as given in ChEMBL document CHEMBL1130090, “Antitumor agents. 174. 2',3',4',5,6,7-Substituted 2-phenyl-1,8-naphthyridin-4-ones: their synthesis, cytotoxicity, and inhibition of tubulin polymerization” (J Med Chem, 1997).

Key:
Type in all cases: functional
786-0 = test: Concentration which reduced cell growth to 50 % of level against 786-0 renal cancer line; conditions: Homo sapiens
HCT-116 = test: Concentration which reduced cell growth to 50 % of level against HCT116 colon cancer cell line; conditions: Homo sapiens
HL-60 = test: Concentration which reduced cell growth to 50 % of level against HL-60 (TB) leukemia cell line; conditions: Homo sapiens
Tumor Cell line = test: Cytotoxic effect in human tumor cell lines, tested by the National Cancer Institute; conditions: read-out: Average LogGI50 (converted)
MDA-N = test: Concentration which reduced cell growth to 50 % of level against MDA-N breast cancer line; conditions: Homo sapiens
MDA-MB-435 = test: Concentration which reduced cell growth to 50 % of level against MDA-MB-435 breast cancer line; conditions: Homo sapiens
NCI-H460 = test: compound was tested for concentration which reduced cell growth to 50 % of level against NCI-H460 non -small-cell lung cancer cell line; conditions: Homo sapiens
OVCAR-3 = test: Concentration which reduced cell growth to 50 % of level against OVCAR-3 ovarian cancer line; conditions: Homo sapiens
PC-3 = test: Concentration which reduced cell growth to 50 % of level against PC-3 prostate cancer line; conditions: Homo sapiens
SF-295 = test: Concentration which reduced cell growth to 50 % of level against SF-295 CNS cancer line; conditions: Homo sapiens
SK-MEL-5 = test: Concentration which reduced cell growth to 50 % of level against SK-MEL-5 melanoma cell line; conditions: Homo sapiens
U-251 = test: Concentration which reduced cell growth to 50 % of U251 cancer line; conditions: Homo sapiens
Tubulin beta chain = Tubulin beta chain (Bos taurus, UniProt Q6B856); test: Inhibition of bovine tubulin polymerization
Sequence of Tubulin beta chain (Q6B856 whole entry): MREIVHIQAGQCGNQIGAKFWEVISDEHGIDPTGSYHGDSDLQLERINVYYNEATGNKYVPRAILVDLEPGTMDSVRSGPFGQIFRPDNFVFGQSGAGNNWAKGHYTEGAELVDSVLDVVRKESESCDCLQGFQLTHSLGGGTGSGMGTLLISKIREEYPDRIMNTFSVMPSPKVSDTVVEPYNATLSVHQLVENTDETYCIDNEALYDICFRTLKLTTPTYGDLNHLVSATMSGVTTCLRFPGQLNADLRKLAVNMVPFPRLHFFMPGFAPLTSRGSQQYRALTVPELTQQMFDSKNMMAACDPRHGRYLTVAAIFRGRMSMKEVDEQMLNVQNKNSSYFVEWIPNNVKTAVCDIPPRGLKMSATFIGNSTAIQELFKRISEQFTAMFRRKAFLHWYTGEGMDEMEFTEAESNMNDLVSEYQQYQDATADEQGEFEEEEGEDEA

[1] = target: Tubulin alpha chain (Sus scrofa) (UniProt P02550); test: Inhibition of colchicine binding and evaluated only when polymerization IC50 <=1 uM
Sequence of Tubulin alpha chain (Sus scrofa) (P02550 whole entry, looked up): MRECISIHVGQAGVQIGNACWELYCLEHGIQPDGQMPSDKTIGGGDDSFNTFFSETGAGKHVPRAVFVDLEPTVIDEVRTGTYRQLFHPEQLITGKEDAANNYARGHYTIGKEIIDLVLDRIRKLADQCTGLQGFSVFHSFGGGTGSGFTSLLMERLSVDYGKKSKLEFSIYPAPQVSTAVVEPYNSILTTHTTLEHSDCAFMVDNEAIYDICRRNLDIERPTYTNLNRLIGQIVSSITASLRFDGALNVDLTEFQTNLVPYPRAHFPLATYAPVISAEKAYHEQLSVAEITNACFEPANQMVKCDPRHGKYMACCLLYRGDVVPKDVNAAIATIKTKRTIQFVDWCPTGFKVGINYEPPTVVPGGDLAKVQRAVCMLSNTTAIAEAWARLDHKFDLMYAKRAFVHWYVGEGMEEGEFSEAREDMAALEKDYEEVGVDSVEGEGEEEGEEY
Summary of the method: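 Electrophoretically homogeneous bovine brain tubulin (1.0 µM) incubated 20 min at 37 °C with 5.0 µM [3H]colchicine and 5.0 µM inhibitor in 1.0 M monosodium glutamate (pH 6.6), 1 mM MgCl2, 0.1 mM GTP, 5% (v/v) DMSO. Mixtures filtered through two stacked DEAE-cellulose filters and washed with water. Bound radioactivity counted by liquid scintillation.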

SMILES | GI50 (786-0) [µM] | GI50 (HCT-116) [µM] | GI50 (HL-60) [µM] | GI50 (Tumor Cell line) [µM] | GI50 (MDA-N) [µM] | GI50 (MDA-MB-435) [µM] | GI50 (NCI-H460) [µM] | GI50 (OVCAR-3) [µM] | GI50 (PC-3) [µM] | GI50 (SF-295) [µM] | GI50 (SK-MEL-5) [µM] | GI50 (U-251) [µM] | IC50 (Tubulin beta chain) [µM] | inhibition [1] [%]
COc1ccc(-c2cc(O)c3c(C)cc(C)nc3n2)cc1 | 58.9 | 36.3 | 15.5 | 33.1 | 33.1 | 28.8 | 40.7 | 32.4 | 24 | 42.7 | 17.8 | 91.2 | > 40 | –
COc1cccc(-c2cc(O)c3c(C)cc(C)nc3n2)c1 | 0.437 | 0.407 | 0.174 | 0.646 | < 0.01 | < 0.01 | 0.447 | 0.251 | 0.309 | 0.417 | 0.288 | 0.17 | 0.88 | 22
Cc1cc(C)c2c(O)cc(-c3ccc(Cl)cc3)nc2n1 | 21.4 | 14.8 | 25.1 | 19.5 | 3.63 | 4.07 | 22.4 | 18.2 | 6.31 | 16.2 | 14.1 | 30.2 | 32 | –
COc1ccccc1-c1cc(O)c2c(C)ccnc2n1 | 60.3 | 7.59 | 20.9 | 2.82 | 8.32 | 6.46 | 24 | 12.9 | 20.9 | 23.4 | 22.4 | 35.5 | 20 | –
Cc1ccnc2nc(-c3ccc(F)cc3)cc(O)c12 | 33.9 | 16.2 | 4.79 | 38 | 3.55 | 2.88 | 32.4 | 56.2 | 51.3 | 79.4 | 16.2 | 36.3 | 18 | –
COc1ccc(-c2cc(O)c3cc(C)cnc3n2)cc1 | 5.13 | 4.17 | 2.29 | 6.17 | 1.7 | 1.82 | 4.07 | 2.95 | 5.37 | 5.25 | 3.72 | 4.17 | 7.7 | –
